# SENP1 inh: human SENP1 catalytic domain inhibitors, primary screen, biochemical, FRET, uHTS; inhibition, % at 10 µM; recombinant SENP1 catalytic domain, CyPet-SUMO1-YPet FRET cleavage; 0.21% of 360,000 active;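 active = inhibition at least 30% at 10 µM, raw YFP signal under a set limit, fluorescence ratio 0.5 to 1.5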;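 note: 0% = enzyme with DMSO and 100% = no enzyme wells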
#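 system = hSENP1 catalytic domain, recombinant | reagent = SFCypet-SUMO1-SFYpet substrate at 25 nM | doses = one dose per compound, 10 µM, 0.5% DMSO | incubation = enzyme reaction for 50 min at room temperature, dark | measured by = FRET, CFP and YFP emission | controls = no-enzyme low, enzyme-DMSO high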
# SENP7 block: SENP7 protease inhibitors, primary screen, biochemical, luminescence, uHTS. inhibition, % at 5 µM. recombinant SENP7, Z-RLRGG-aminoluciferin luminescence, 40 min. Sentrin-specific protease 7 (Homo sapiens), Q9BQF6. 1.5% of 330,000 active;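 active = inhibition above about 50% at the single test dose, limit read from the data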;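 note: plate controls were DMSO with enzyme for no effect and no enzyme buffer wells for full effect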
# SENP8 block-1: human SENP8 protease inhibitors, primary screen, biochemical, fluorescence, Nedd8 protein substrate, uHTS. 0.64% of 360,000 active. recombinant SENP8. inhibition, % at 20 µM. Sentrin-specific protease 8 (Homo sapiens), Q96LD8; in the data active = inhibition mostly above about 40%, no sharp cut-off; inactive = mostly below about 27%
# SENP6 block: SENP6 protease inhibitors, primary screen, biochemical, luminescence, uHTS; AID 2599, 2010; inhibition, % at 10 µM; Recombinant SENP6 catalytic domain, aminoluciferin luminescence; 1.8% of 330,000 active; Sentrin-specific protease 6 (Homo sapiens), Q9GZR1;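 active = inhibition above about 50% at the single tested dose, limit read from the data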;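 note: plate controls were DMSO wells with enzyme for no effect and DMSO wells lacking enzyme for full effect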
# UCH37 inh: inhibitors of human UCH37 deubiquitinase, primary screen, biochemical, Ub-AMC cleavage, fluorescence; inhibition, % (no concentration beside the values); purified proteasome/UCH37; AID 588478, 2011; 0.33% of 330,000 active;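 active = mean inhibition over replicate wells above about 20%, limit read from the data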;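 note: 0% = compound-free wells with enzyme and 100% = wells lacking proteasome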
# Target sequence (Q9Y5K5 whole entry, looked up): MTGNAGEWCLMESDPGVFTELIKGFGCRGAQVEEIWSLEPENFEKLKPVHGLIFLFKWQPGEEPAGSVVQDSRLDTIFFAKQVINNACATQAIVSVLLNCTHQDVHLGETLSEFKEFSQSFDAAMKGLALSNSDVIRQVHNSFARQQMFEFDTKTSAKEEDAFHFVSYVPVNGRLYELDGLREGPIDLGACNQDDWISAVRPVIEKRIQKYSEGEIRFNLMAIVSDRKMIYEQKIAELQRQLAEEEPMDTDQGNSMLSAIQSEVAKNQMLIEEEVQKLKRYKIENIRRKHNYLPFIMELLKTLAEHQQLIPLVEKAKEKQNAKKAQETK
#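 Material: human UCH37 enzyme supplied as purified proteasome complex. Measure: % inhibition of Ub-AMC cleavage fluorescence. Medium: pH 7.4 Tris-HCl (50 mM) with ovalbumin, ATP-MgCl2, DTT. Times: 30 min preincubation with enzyme, 25 min cleavage at room temperature. Detection: AMC fluorescence intensity at 355/460 nm.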
# SENP8 block-2: SENP8 protease inhibitors, primary screen, biochemical, luminescence. AID 2540, 2010. 1.2% of 330,000 active. purified SENP8, Z-RLRGG-aminoluciferin cleavage. Sentrin-specific protease 8 (Homo sapiens), Q96LD8. inhibition, % at 10 µM; in the data active = inhibition above about 50%
# SENP8 conf: SENP8 protease inhibitors, retest, confirmation, biochemical, luminescence, single concentration | shares compounds with SENP7 block | Recombinant SENP8, Z-RLRGG-aminoluciferin luminescence, 60 min | inhibition, % at 12.5 µM | 40% of 6,200 active;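 active = mean inhibition across replicates above about 50%, limit read from the data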
# SENP6 conf: SENP6 protease inhibitors, confirmation, biochemical, luminescence, single concentration; shares compounds with SENP7 block; recombinant SENP6, Z-RLRGG-aminoluciferin luminescence; inhibition, % at 12.5 µM; 58% of 6,200 active
# SENP7 conf: SENP7 protease inhibitors, retest, confirmation, biochemical, luminescence, single concentration | shares compounds with SENP7 block | recombinant SENP7, Z-RLRGG-aminoluciferin luminescence, 40 min | inhibition, % at 12.5 µM | 69% of 6,200 active | AID 488917, 2010
# Casp3 select: caspase-3 protease inhibitors, confirmation, selectivity assay for SENP inhibitor project, biochemical, single concentration; shares compounds with SENP7 block; purified caspase-3, Z-DEVD-aminoluciferin luminescence, 60 min; inhibition, % at 12.5 µM; 60% of 6,200 active; AID 488918, 2010;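 active = mean inhibition above about 50%, limit read from the data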;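 note: plate controls were enzyme with DMSO for no effect and wells without caspase-3 for full effect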
# SENP luc ctr: counter-screen for SENP inhibitors: luminescence interference; shares compounds with SENP7 block; inhibition, % at 12.5 µM; 39% of 6,200 active; Pre-incubated SENP8/Z-RLRGG-aminoluciferin, luciferase luminescence interference;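 active = mean inhibition above about 50% when retested at one dose, limit read from the data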;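 note: plate controls were DMSO wells with completed reaction for no effect and substrate without enzyme for full effect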
# Starred values were filed as active, the others as inactive; i = inactive; . = not tested or not shown. Only some compounds are listed: those with a hit (about 2.6% of all), similar ones and a draw of the others.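 Rule for the calls, unless noted: active = mean inhibition above about 50% in the one-dose retest (limit read from the data); inactive = the rest.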
SMILES,SENP1 inh,SENP7 block,SENP8 block-1,SENP6 block,UCH37 inh,SENP8 block-2,SENP8 conf,SENP6 conf,SENP7 conf,Casp3 select,SENP luc ctr
CC(C)(C)c1cc(CCC(=O)NCCc2ccccn2)cc(C(C)(C)C)c1O,1,-6,10,-8,3,-4,.,.,.,.,.
O=C(Nc1nc2ccccc2[nH]1)c1cccs1,0,69*,-19,17,-9,45,43,73*,89*,88*,10
O=c1cc(O)c(-c2ccc(Cl)cc2)c(Cl)[nH]1,-1,-4,3,-3,1,2,.,.,.,.,.
COc1ccc(-c2cc3ccc(OCc4nn[nH]n4)cc3oc2=O)cc1OC,-24,65*,-301,76*,-34,51*,67*,66*,91*,85*,72*
CC(=NNC(=O)CNc1cccc(C(F)(F)F)c1)c1cccc(Br)c1,.,.,.,.,2,.,.,.,.,.,.
O=C(O/N=C1\CCCc2ccccc21)c1cccc(Cl)c1,3,82*,5,83*,.,46,66*,64*,90*,65*,43
Cc1csc(NC(=O)c2ccc3nc[nH]c3c2)n1,2,78*,1,82*,4,69*,12,75*,95*,88*,74*
CC(=NNC(=O)CCC(=O)Nc1ccc(Br)cc1)c1ccc(Br)cc1,.,.,.,.,4,.,.,.,.,.,.
Cc1ccccc1C1=NC(c2ccc(F)cc2F)ON1 (centres undefined),1,34,20,66*,-1,35,-14,5,40,14,5
COc1c(O)ccc(/C=C(\C#N)c2nc3ccccc3[nH]2)c1[N+](=O)[O-],-34,14,-22,54*,3,14,27,28,59*,23,48
COc1cccc(C=Nn2c(C3CCCCC3)n[nH]c2=S)c1OC,.,.,.,.,3,.,.,.,.,.,.
Cc1cc(C(=O)NN=Cc2ccc(N(C)C)cc2)c2ccccc2n1,.,.,.,.,11,.,.,.,.,.,.
Cc1cccnc1NC(=O)Nc1ccc(F)cc1,4,-8,8,-2,-1,-21,.,.,.,.,.
Cc1nc(NC(=O)c2ccc(Br)o2)sc1C,0,81*,-38,86*,7,63*,73*,78*,95*,89*,33
CCC(=O)NC1=C(Nc2ccc(N)cc2)C(=O)c2ccccc2C1=O,8,7,37,21,7,6,.,.,.,.,.
Fc1ccc(-c2nnc(-c3ccc(F)cc3)o2)cc1,3,60*,22,52*,0,24,12,15,36,37,5
Cc1ccc(C(=O)Nc2cccc(C(=O)N3CCOCC3)c2)cc1,2,1,9,-2,1,-1,.,.,.,.,.
O=C(Nc1ccc(Cl)cc1)Nc1ccccc1C(=O)O,0,100*,-392,95*,1,96*,8,101*,104*,99*,48
COc1cccc(-c2cc(C(=O)Nc3cccnc3)no2)c1,-4,80*,3,55*,1,65*,47,78*,93*,83*,29

# Screening data (PubChem)
